Laboratory results reported in ChEMBL document CHEMBL1759956, “Rhodium(II) acetate-catalyzed stereoselective synthesis, SAR and anti-HIV activity of novel oxindoles bearing cyclopropane ring” (Eur J Med Chem, 2011).

Key:
[1] = Cytotoxicity against human TZM-bl cells assessed as cell viability at 50 ug after 48 hrs by MTT assay; type: cell-based; settings: read-out: Activity
How it was run: (§1)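 TZM-bl cells, 3 × 10³ per well, incubated 48 h at 37 °C in 5% CO₂ with or without compound. MTT (5 mg/mL reagent) added for 3 h, then solubilised in 20% SDS/50% DMF in PBS. OD read at 570 nm with 690 nm reference. Viability = [(OD treated − OD virus control)/(OD uninfected − OD virus control)] × 100.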

[2] = Cytotoxicity against human TZM-bl cells assessed as cell viability at 20 ug after 48 hrs by MTT assay; type: cell-based; settings: read-out: Activity; how it was run: as §1
[3] = Cytotoxicity against human TZM-bl cells assessed as cell viability at 10 ug after 48 hrs by MTT assay; type: cell-based; settings: read-out: Activity; how it was run: as §1
[4] = Cytotoxicity against human TZM-bl cells assessed as cell viability at 100 ug after 48 hrs by MTT assay; type: cell-based; settings: read-out: Activity; how it was run: as §1
[5] = Cytotoxicity against human CEM cells expressing green fluorescent protein assessed as cell viability at 10 ug after 48 hrs by MTT assay; type: cell-based, CCRF-CEM; settings: read-out: Activity
[6] = Cytotoxicity against human CEM cells expressing green fluorescent protein assessed as cell viability at 20 ug after 48 hrs by MTT assay; type: cell-based, CCRF-CEM; settings: read-out: Activity
[7] = Cytotoxicity against human CEM cells expressing green fluorescent protein assessed as cell viability at 50 ug after 48 hrs by MTT assay; type: cell-based, CCRF-CEM; settings: read-out: Activity
[8] = Cytotoxicity against human CEM cells expressing green fluorescent protein assessed as cell viability at 100 ug after 48 hrs by MTT assay; type: cell-based, CCRF-CEM; settings: read-out: Activity
[9] = system: Human immunodeficiency virus 1; experiment: Antiviral activity against 0.025 MOI Human immunodeficiency virus 1 infected in human TZM-bl cells at 2 ug/ml after 48 hrs by beta-galactosidase assay; type: functional; settings: Human immunodeficiency virus 1, TZM-bl
How it was run: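 TZM-bl cells, 2.0 × 10⁵ per well, cultured overnight at 37 °C in 5% CO₂. Virus with treatments added for 4 h. Cells then washed twice in serum-free DMEM and refed with DMEM + 10% FCS. Compounds re-added and cells incubated 48 h. Cells fixed in 1% glutaraldehyde for 10 min and stained 24 h at 37 °C. Blue foci counted microscopically; % inhibition = 100 − (foci treated/foci untreated infected × 100). AZT positive control.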

[10] = system: Human immunodeficiency virus 1; experiment: Antiviral activity against 0.05 MOI Human immunodeficiency virus 1 NL4.3 infected in human CEM cells expressing green fluorescent protein at 20 ug/ml after 8 days by fluorometric analysis; type: functional; settings: Human immunodeficiency virus 1, NL4.3, CCRF-CEM, 192 h
How it was run: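 CEM-GFP cells seeded at 2.0 × 10⁵ cells/mL with compounds in duplicate. AZT ([…]) was the positive control; 50% ethanol and distilled water were vehicle controls. Cells incubated at 37 °C in 5% CO₂. On day 5, 0.4 mL of suspension was replaced with 1 mL fresh medium and compounds were re-added, then incubation continued. % inhibition = 100 − (GFP fluorescence treated/untreated infected × 100).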

[11] = Partition coefficient, log P of the compound; type: physicochemical; settings: octanol/water

Row | Structure (SMILES) | viability at 48 h, 50 ug [1] | viability at 48 h, 20 ug [2] | viability at 48 h, 10 ug [3] | viability at 48 h, 100 ug [4] | viability at 48 h, 10 ug [5] | viability at 48 h, 20 ug [6] | viability at 48 h, 50 ug [7] | viability at 48 h, 100 ug [8] | inhibition at 2 µg/mL [9] | inhibition at 20 µg/mL [10] | logP [11]
1 | O=C1Nc2ccc([N+](=O)[O-])cc2[C@]12C[C@H]2CO | 104% | 107% | 100% | 109% | 119% | 127% | 122% | 116% | 5% | 3% | 0.54
2 | O=C1Nc2ccc([N+](=O)[O-])cc2[C@]12C[C@H]2CCl | 101% | 102% | 102% | 92% | 101% | 118% | 103% | 76% | 6% | 4% | 1.84
3 | O=C1Nc2ccc(OC(F)(F)F)cc2[C@]12C[C@H]2CCl | 66% | 95% | 91% | 60% | 94% | 74% | 37% | 2% | 9% | 3% | 3.48
4 | O=C1Nc2ccc(OC(F)(F)F)cc2[C@]12C[C@H]2CO | 62% | 93% | 90% | 60% | 91% | 72% | 33% | 3% | 10% | 7% | 1.89
5 | Cc1ccc2c(c1)[C@]1(C[C@H]1CCl)C(=O)N2 | 88% | 91% | 93% | 87% | 92% | 89% | 85% | 81% | 8% | 5% | 2.44
6 | Cc1ccc2c(c1)[C@]1(C[C@H]1CO)C(=O)N2 | 95% | 100% | 102% | 93% | 105% | 101% | 100% | 100% | 6% | 3% | 1.21
7 | O=C1Nc2ccccc2[C@]12C[C@H]2CO | 92% | 98% | 99% | 89% | 96% | 95% | 92% | 90% | 4% | 6% | 2.19
8 | O=C1Nc2ccccc2[C@]12C[C@H]2CCl | 87% | 92% | 93% | 86% | 91% | 87% | 83% | 88% | 7% | 2% | 1.95
